# Reference: ChEMBL document CHEMBL1268816, “Discovery of a series of potent, orally active α,α-disubstituted piperidine NK(1) antagonists” (Bioorg Med Chem Lett, 2010)
# Legend:
# Meriones unguiculatus [1] = experiment: Inhibition of GR-73632-induced foot tapping in Mongolian gerbil assessed as duration of repetitive hind foot tapping pretreated at 1 mg/kg, icv before GR-73632 challenge measured after 4 hrs; type: functional; conditions: oral, in the assay text read “po before” for “icv before”
# How it was run: (§1)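 Female Mongolian gerbils given NK1 agonist GR73632 (3 pmol) by icv injection. Test antagonists given orally in 0.4% methylcellulose in distilled water at the indicated dose, at various pretreatment times before agonist. After recovery from anesthesia, animals observed 5 min in clear boxes and hind-foot tapping duration timed. Result expressed as % decrease versus vehicle-treated controls.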
# Substance-P receptor = Substance-P receptor (Homo sapiens, UniProt P25103); experiment: Displacement of [3H]SAr-Met from human recombinant NK1 receptor expressed in CHO cells; type: cell-based
# Substance-P receptor, sequence (P25103 whole entry): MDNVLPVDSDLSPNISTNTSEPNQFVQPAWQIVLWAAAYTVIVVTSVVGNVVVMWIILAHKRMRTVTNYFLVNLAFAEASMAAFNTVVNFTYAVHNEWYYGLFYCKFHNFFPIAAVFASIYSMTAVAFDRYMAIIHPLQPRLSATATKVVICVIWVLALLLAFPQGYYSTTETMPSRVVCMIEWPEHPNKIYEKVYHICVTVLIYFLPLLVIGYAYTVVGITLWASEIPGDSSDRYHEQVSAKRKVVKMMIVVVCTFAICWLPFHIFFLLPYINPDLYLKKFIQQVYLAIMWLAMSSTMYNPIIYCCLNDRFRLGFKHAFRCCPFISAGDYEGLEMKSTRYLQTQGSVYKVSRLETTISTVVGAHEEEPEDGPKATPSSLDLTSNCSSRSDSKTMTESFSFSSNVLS
# How it was run: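 Membranes from CHO cells expressing recombinant human NK1 receptor; radioligand [3H]-Sar-Met substance P used near its experimentally derived Kd. Ki derived by Cheng–Prusoff equation. Binding values are the average of two or three independent determinations.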
# [2] = AUC (0 to 6 hrs) in rat at 10 mg/kg, po after 6 hrs; type: ADME, organism-based; parameters: time < 6 hr, dose 10 mg/kg, route oral; conditions: plasma
# How it was run: (§2)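 Rat pharmacokinetics after oral dosing at 10 mpk (unless otherwise specified), vehicle 20% HPBCD.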
# Meriones unguiculatus [3] = experiment: Inhibition of GR-73632-induced foot tapping in Mongolian gerbil assessed as duration of repetitive hind foot tapping pretreated at 0.3 mg/kg, icv before GR-73632 challenge measured after 4 hrs; type: functional; conditions: oral, in the assay text read “po” for “icv”; how it was run: as §1
# [4] = AUC (0 to 6 hrs) in rat at 10 mg/kg, po; type: ADME, organism-based; parameters: time < 6 hr, dose 10 mg/kg, route oral; conditions: plasma; how it was run: as §2
# Meriones unguiculatus [5] = experiment: Inhibition of GR-73632-induced foot tapping in Mongolian gerbil assessed as duration of repetitive hind foot tapping pretreated at 0.1 mg/kg, icv before GR-73632 challenge measured after 4 hrs; type: functional; conditions: oral, in the assay text read “po” for “icv”; how it was run: as §1
# [6] = Half life in rat at 10 mg/kg, po; type: ADME, organism-based; parameters: dose 10 mg/kg, route oral; conditions: in vivo; how it was run: as §2
# [7] = Oral bioavailability in rat at 10 mg/kg; type: ADME, organism-based; conditions: in vivo; how it was run: as §2
# [8] = AUC (0 to 6 hrs) in rat at 5 mg/kg, po after 24 hrs; type: ADME, organism-based; parameters: time < 6 hr, dose 5 mg/kg, route oral; conditions: plasma
Structure (SMILES),Ki (Substance-P receptor),AUC(0-t) at 6 h [2],AUC(0-t) at 6 h [4],half-life [6],bioavailability [7],AUC(0-t) at 6 h [8],inhibition in vivo at 1 mg/kg (Meriones unguiculatus [1]),inhibition in vivo at 0.3 mg/kg (Meriones unguiculatus [3]),inhibition in vivo at 0.1 mg/kg (Meriones unguiculatus [5])
CCNC(=O)[C@H]1CC[C@@](CO[C@H](C)c2cc(C(F)(F)F)cc(C(F)(F)F)c2)(c2ccccc2)NC1,0.37 nM,3680 ng·h/mL,,,,,92%,28%,
C[C@@H](OC[C@@]1(c2ccccc2)CC[C@H](NC2=NCCO2)CN1)c1cc(C(F)(F)F)cc(C(F)(F)F)c1,0.28 nM,,,,,,37%,,
C[C@@H](OC[C@@]1(c2ccccc2)CC[C@H](N2CCCC2=O)CN1)c1cc(C(F)(F)F)cc(C(F)(F)F)c1,0.26 nM,,13800 ng·h/mL,,,,61%,,
C[C@@H](OC[C@@]1(c2ccccc2)CC[C@H](N2CCNC2=O)CN1)c1cc(C(F)(F)F)cc(C(F)(F)F)c1,0.59 nM,,,,,,86%,71%,
FC(F)(F)c1cc(COCC2(c3ccccc3)CCCCN2)cc(C(F)(F)F)c1 (configuration not stated),1 nM,,,,,,,,
C[C@@H](OC[C@@]1(c2ccccc2)CC[C@H](Nc2ncccn2)CN1)c1cc(C(F)(F)F)cc(C(F)(F)F)c1,0.33 nM,,,,,,5%,,
C[C@@H](OC[C@@]1(c2ccccc2)CC[C@H](C(=O)NC2CC2)CN1)c1cc(C(F)(F)F)cc(C(F)(F)F)c1,0.34 nM,1940 ng·h/mL,,,,,45%,,
CCNC(=O)[C@@H]1CC[C@@](CO[C@H](C)c2cc(C(F)(F)F)cc(C(F)(F)F)c2)(c2ccccc2)NC1,1.13 nM,,,,,,78%,,
C[C@@H](OC[C@@]1(c2ccccc2)CCCCN1)c1cc(C(F)(F)F)cc(C(F)(F)F)c1,0.3 nM,,,,,,,,
C[C@@H](OC[C@@]1(c2ccccc2)CC[C@@H](C(=O)NC2CC2)CN1)c1cc(C(F)(F)F)cc(C(F)(F)F)c1,0.4 nM,,,,,,69%,,

# Now from value to compound, other results behind:
Ki (Substance-P receptor),AUC(0-t) at 6 h [2],AUC(0-t) at 6 h [4],half-life [6],bioavailability [7],AUC(0-t) at 6 h [8],Structure (SMILES),inhibition in vivo at 1 mg/kg (Meriones unguiculatus [1]),inhibition in vivo at 0.3 mg/kg (Meriones unguiculatus [3]),inhibition in vivo at 0.1 mg/kg (Meriones unguiculatus [5])
0.29 nM,,1950 ng·h/mL,,,,CCC(=O)N[C@H]1CC[C@@](CO[C@H](C)c2cc(C(F)(F)F)cc(C(F)(F)F)c2)(c2ccccc2)NC1,100%,93%,50%
0.23 nM,,5260 ng·h/mL,,,,C[C@@H](OC[C@@]1(c2ccccc2)CC[C@H](NC(=O)C2CC2)CN1)c1cc(C(F)(F)F)cc(C(F)(F)F)c1,100%,79%,
0.15 nM,,10000 ng·h/mL,3.2 h,63%,,CC(=O)N[C@H]1CC[C@@](CO[C@H](C)c2cc(C(F)(F)F)cc(C(F)(F)F)c2)(c2ccccc2)NC1,100%,99%,83%
0.26 nM,,,,,,CNC(=O)[C@H]1CC[C@@](CO[C@H](C)c2cc(C(F)(F)F)cc(C(F)(F)F)c2)(c2ccccc2)NC1,91%,29%,
0.35 nM,,795 ng·h/mL,,,,CC(=O)N[C@@H]1CC[C@@](CO[C@H](C)c2cc(C(F)(F)F)cc(C(F)(F)F)c2)(c2ccccc2)NC1,76%,36%,
0.69 nM,,6040 ng·h/mL,,,,C[C@@H](OC[C@@]1(c2ccccc2)CC[C@H](NC(N)=O)CN1)c1cc(C(F)(F)F)cc(C(F)(F)F)c1,96%,6%,
1.03 nM,,5940 ng·h/mL,,,,C[C@@H](OC[C@@]1(c2ccccc2)CC[C@H](NS(C)(=O)=O)CN1)c1cc(C(F)(F)F)cc(C(F)(F)F)c1,90%,25%,
0.22 nM,,,3.4 h,68%,2600 ng·h/mL,C[C@@H](OC[C@@]1(c2ccccc2)CC[C@H](C(N)=O)CN1)c1cc(C(F)(F)F)cc(C(F)(F)F)c1,92%,82%,
0.19 nM,1690 ng·h/mL,,,,,C[C@@H](OC[C@@]1(c2ccccc2)CC[C@@H](C(N)=O)CN1)c1cc(C(F)(F)F)cc(C(F)(F)F)c1,90%,75%,
0.56 nM,166 ng·h/mL,,,,,CNC(=O)[C@@H]1CC[C@@](CO[C@H](C)c2cc(C(F)(F)F)cc(C(F)(F)F)c2)(c2ccccc2)NC1,80%,,
